In ChEMBL document CHEMBL3414458, “Discovery of novel 2,5-dioxoimidazolidine-based P2X(7) receptor antagonists as constrained analogues of KN62” (J Med Chem, 2015):
Calls of active or inactive are those of the source. The calls are words filed in the database; no cut-off is given here.

Assays:
P2X purinoceptor 7 [1] = target: T1, P2X purinoceptor 7 (Homo sapiens, UniProt Q99572); test: Antagonist activity at recombinant human P2X7 receptor expressed in HEK293 cells assessed as inhibition of BzATP-induced intracellular ethidium bromide uptake after 2 hrs by fluorescence assay; format: cell-based
T1 sequence (Q99572 whole entry): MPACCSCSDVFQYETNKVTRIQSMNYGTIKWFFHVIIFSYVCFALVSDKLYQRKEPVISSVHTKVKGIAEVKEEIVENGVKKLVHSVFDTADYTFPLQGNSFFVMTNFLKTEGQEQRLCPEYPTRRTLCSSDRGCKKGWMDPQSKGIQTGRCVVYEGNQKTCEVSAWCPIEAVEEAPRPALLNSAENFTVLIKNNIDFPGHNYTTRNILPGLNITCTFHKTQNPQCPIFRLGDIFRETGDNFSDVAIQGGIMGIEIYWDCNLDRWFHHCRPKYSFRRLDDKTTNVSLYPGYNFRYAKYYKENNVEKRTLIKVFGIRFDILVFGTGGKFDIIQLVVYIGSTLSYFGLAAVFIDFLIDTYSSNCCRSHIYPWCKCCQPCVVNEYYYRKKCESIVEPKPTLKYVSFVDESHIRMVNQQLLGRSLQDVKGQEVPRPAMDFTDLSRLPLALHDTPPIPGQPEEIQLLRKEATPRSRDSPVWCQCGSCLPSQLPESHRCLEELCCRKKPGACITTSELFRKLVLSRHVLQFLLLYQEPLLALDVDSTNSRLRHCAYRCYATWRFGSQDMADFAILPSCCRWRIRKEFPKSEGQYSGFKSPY
Outline: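 Human HEK293 cells stably expressing recombinant human P2X7; ethidium accumulation stimulated by BzATP was measured.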

P2X purinoceptor 7 [2] = target: T1, P2X purinoceptor 7; test: Antagonist activity at P2X7 receptor in LPS/IFN-gamma-differentiated human THP1 cells assessed as inhibition of BzATP-induced IL-1beta release preincubated for 30 mins followed by BzATP induction measured after 30 mins by ELISA; format: cell-based, THP-1
Outline: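 Human THP-1 monocytes, LPS-primed, stimulated with BzATP; IL-1β release measured by ELISA. Active compounds were screened at 1 µM, and full concentration-response curves were run to obtain IC50.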

[3] = target: T2, P2X purinoceptor 7 (Homo sapiens) (UniProt Q99572); test: Antagonist activity at P2X7 receptor in LPS/IFN-gamma-differentiated human THP1 cells assessed as inhibition of BzATP-induced IL-1beta release at 1 uM preincubated for 30 mins followed by BzATP induction measured after 30 mins by ELISA relative to control; format: cell-based; settings: THP-1
T2 sequence (whole entry): T1 sequence (Q99572 whole entry)
Outline: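 LPS-primed THP-1 human monocytes were stimulated with BzATP, and IL-1β release was measured by ELISA. Test compound was given at a single concentration of 1 µM, and results are expressed as percent inhibition of BzATP-induced IL-1β release.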

[4] = target: T2, P2X purinoceptor 7 (Homo sapiens); test: Antagonist activity at recombinant human P2X7 receptor expressed in HEK293 cells assessed as inhibition of BzATP-induced intracellular ethidium bromide uptake at 10 uM after 2 hrs by fluorescence assay; format: cell-based

Row | Structure (SMILES) | IC50 (P2X purinoceptor 7 [1]) | IC50 (P2X purinoceptor 7 [2]) | inhibition [3] | inhibition [4]
1 | CC(C)N1C(=O)C(Cc2ccc(OS(=O)(=O)c3cccc4cnccc34)cc2)N(C2CCN(C(=O)c3ccc(Cl)c(C(F)(F)F)c3)CC2)C1=O (racemic) | 3240 nM | – | – | –
2 | CN([C@@H](Cc1ccc(OS(=O)(=O)c2cccc3cnccc23)cc1)C(=O)N1CCN(c2ccccc2)CC1)S(=O)(=O)c1cccc2cnccc12 | – | 143 nM | – | –
3 | CC(C)C(=O)N1CCC(N2C(=O)NC(=O)C2Cc2ccc(OS(=O)(=O)c3cccc4cnccc34)cc2)CC1 (racemic) | 7220 nM | – | 33% | –
4 | O=C1NC(=O)[C@H](Cc2ccc(OS(=O)(=O)c3cccc4cnccc34)cc2)N1 | – | – | – | inactive
5 | O=C1NC(=O)N(C2CCN(C(=O)c3ccc(Cl)c(C(F)(F)F)c3)CC2)C1c1ccc(OS(=O)(=O)c2cccc3cnccc23)cc1 (racemic) | – | – | – | 30%
6 | CCCC(=O)N1CCC(N2C(=O)NC(=O)C2Cc2ccc(OS(=O)(=O)c3cccc4cnccc34)cc2)CC1 (racemic) | 8770 nM | – | 37% | –
7 | CC(C)(C)C(=O)N1CCC(N2C(=O)NC(=O)C2Cc2ccc(OS(=O)(=O)c3cccc4cnccc34)cc2)CC1 (racemic) | 5650 nM | – | 49% | –
8 | CCC(=O)N1CCC(N2C(=O)NC(=O)C2Cc2ccc(OS(=O)(=O)c3cccc4cnccc34)cc2)CC1 (racemic) | 11700 nM | – | 48% | –
9 | O=C1NC(=O)N(CCC2CCN(C(=O)c3ccccc3)CC2)C1Cc1ccc(OS(=O)(=O)c2cccc3cnccc23)cc1 (racemic) | 4990 nM | – | 33% | –
10 | CC(C)CC(=O)N1CCC(N2C(=O)NC(=O)C2Cc2ccc(OS(=O)(=O)c3cccc4cnccc34)cc2)CC1 (racemic) | 4880 nM | – | 45% | –
11 | O=C1NC(=O)N(C2CCN(CC34CC5CC(CC(C5)C3)C4)CC2)C1Cc1ccc(OS(=O)(=O)c2cccc3cnccc23)cc1 (racemic) | 2290 nM | – | 49% | –
12 | CCCN1C(=O)C(Cc2ccc(OS(=O)(=O)c3cccc4cnccc34)cc2)N(C2CCN(C(=O)c3ccc(Cl)c(C(F)(F)F)c3)CC2)C1=O (racemic) | 1670 nM | – | – | –

Continued, values first:

Row | IC50 (P2X purinoceptor 7 [1]) | IC50 (P2X purinoceptor 7 [2]) | inhibition [3] | inhibition [4] | Structure (SMILES)
13 | 217 nM | 81 nM | – | – | O=C1NC(=O)N(C2CCN(C(=O)c3ccc(F)c(F)c3)CC2)C1Cc1ccc(OS(=O)(=O)c2cccc3cnccc23)cc1 (racemic)
14 | 913 nM | – | – | – | O=C1NC(=O)N(C2CCN(C(=O)c3ccc(F)cc3)CC2)C1Cc1ccc(OS(=O)(=O)c2cccc3cnccc23)cc1 (racemic)
15 | 133 nM | 192 nM | – | – | O=C1NC(=O)N(C2CCN(C(=O)c3ccc(Cl)cc3)CC2)C1Cc1ccc(OS(=O)(=O)c2cccc3cnccc23)cc1 (racemic)
16 | 73 nM | 72 nM | – | – | O=C1NC(=O)N(C2CCN(C(=O)c3ccc(Cl)c(Cl)c3)CC2)C1Cc1ccc(OS(=O)(=O)c2cccc3cnccc23)cc1 (racemic)
17 | 574 nM | – | 60% | – | O=C1NC(=O)N(C2CCN(C(=O)c3ccccc3)CC2)C1Cc1ccc(OS(=O)(=O)c2cccc3cnccc23)cc1 (racemic)
18 | 423 nM | 253 nM | – | – | O=C1NC(=O)N(C2CCN(C(=O)c3ccc(Cl)cc3F)CC2)C1Cc1ccc(OS(=O)(=O)c2cccc3cnccc23)cc1 (racemic)
19 | 220 nM | 313 nM | – | – | O=C1NC(=O)N(C2CCN(C(=O)c3cccc(Cl)c3)CC2)C1Cc1ccc(OS(=O)(=O)c2cccc3cnccc23)cc1 (racemic)
20 | 30 nM | 27 nM | > 95% | – | O=C1NC(=O)N(C2CCN(C(=O)C34CC5CC(CC(Br)(C5)C3)C4)CC2)C1Cc1ccc(OS(=O)(=O)c2cccc3cnccc23)cc1 (racemic)
21 | 168 nM | 98 nM | – | – | O=C1NC(=O)N(C2CCN(C(=O)c3ccc(Cl)c(C(F)(F)F)c3)CC2)C1Cc1ccc(OS(=O)(=O)c2cccc3cnccc23)cc1 (stereo in doubt; (+)-21w)
22 | 1010 nM | – | 54% | – | CC(C)(C)OC(=O)N1CCC(CCN2C(=O)NC(=O)C2Cc2ccc(OS(=O)(=O)c3cccc4cnccc34)cc2)CC1 (racemic)
23 | 69 nM | 49 nM | > 95% | – | O=C1NC(=O)N(C2CCN(C(=O)C34CC5CC(CC3C5)C4)CC2)C1Cc1ccc(OS(=O)(=O)c2cccc3cnccc23)cc1 (racemic)
24 | 355 nM | – | 59% | – | CC(C)(C)OC(=O)N1CCC(N2C(=O)NC(=O)C2Cc2ccc(OS(=O)(=O)c3cccc4cnccc34)cc2)CC1 (racemic)
